Source: ChEMBL document CHEMBL1138736, “Imidazoquinoxaline Src-family kinase p56Lck inhibitors: SAR, QSAR, and the discovery of (S)-N-(2-chloro-6-methylphenyl)-2-(3-methyl-1-piperazinyl)imidazo- [1,5-a]pyrido[3,2-e]pyrazin-6-amine (BMS-279700) as a potent and orally active inhibitor with excellent in vivo antiinflammatory activity” (J Med Chem, 2004)
Several values for one entry are separate records, joined by “and”; a condition that tells them apart may be missing. Equal values may be shown once.

Key:
[1] = Inhibition of Human PBL (T cell) proliferation; type: functional
In short: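 Normal human peripheral blood T cells are added with test compound and anti-CD28 (E.3) antibody to wells precoated with anti-CD3 mAb (G19-4). After 3 days [3H]-thymidine is added, and after further incubation the cells are harvested and incorporation is counted by scintillation.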

[2] = Inhibition of recombinant p56 Lck tyrosine kinase expressed in insect cells
In short: (§1)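 His-tagged recombinant Lck made in insect cells by baculovirus and purified on nickel affinity resin. Kinase buffer is 20 mM MOPS pH 7 with 10 mM MgCl2, and the test compound is present. It is stopped after 10 min with TCA/pyrophosphate then BSA. Enolase is precipitated at 4 °C, filtered and counted by scintillation.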

[3] = target: T1, Inhibitor of nuclear factor kappa-B kinase subunit alpha (Homo sapiens, UniProt O15111); assay: Inhibition of I kappa-B kinase alpha
T1 sequence (O15111 whole entry): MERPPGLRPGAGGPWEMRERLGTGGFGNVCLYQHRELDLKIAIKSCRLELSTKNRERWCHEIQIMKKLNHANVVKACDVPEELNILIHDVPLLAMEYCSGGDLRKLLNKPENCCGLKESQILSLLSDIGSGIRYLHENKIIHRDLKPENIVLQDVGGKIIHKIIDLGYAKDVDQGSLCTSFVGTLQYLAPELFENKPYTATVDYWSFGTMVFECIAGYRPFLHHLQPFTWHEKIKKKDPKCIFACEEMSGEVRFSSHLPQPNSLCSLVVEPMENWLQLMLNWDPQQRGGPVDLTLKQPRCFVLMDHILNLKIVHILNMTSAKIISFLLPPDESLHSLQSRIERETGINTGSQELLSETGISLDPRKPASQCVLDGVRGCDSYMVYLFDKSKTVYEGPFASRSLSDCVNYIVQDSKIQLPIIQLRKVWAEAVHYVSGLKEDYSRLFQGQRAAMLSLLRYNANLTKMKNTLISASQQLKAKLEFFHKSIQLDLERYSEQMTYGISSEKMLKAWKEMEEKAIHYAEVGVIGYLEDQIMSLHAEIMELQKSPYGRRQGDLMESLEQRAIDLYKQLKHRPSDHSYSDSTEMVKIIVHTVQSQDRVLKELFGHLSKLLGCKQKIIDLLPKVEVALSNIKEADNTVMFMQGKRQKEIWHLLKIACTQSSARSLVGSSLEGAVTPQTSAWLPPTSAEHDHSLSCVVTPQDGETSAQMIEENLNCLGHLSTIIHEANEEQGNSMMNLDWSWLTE

MAP kinase p38 = MAP kinase p38 (Homo sapiens, UniProt O15264+Q15759+Q16539+P53778); assay: Inhibition of p38 MAP-kinase; type: protein assay
[4] = target: Tyrosine-protein kinase Yes (Homo sapiens, UniProt P07947); assay: Inhibition of Yes kinase
Sequence of Tyrosine-protein kinase Yes (P07947 whole entry): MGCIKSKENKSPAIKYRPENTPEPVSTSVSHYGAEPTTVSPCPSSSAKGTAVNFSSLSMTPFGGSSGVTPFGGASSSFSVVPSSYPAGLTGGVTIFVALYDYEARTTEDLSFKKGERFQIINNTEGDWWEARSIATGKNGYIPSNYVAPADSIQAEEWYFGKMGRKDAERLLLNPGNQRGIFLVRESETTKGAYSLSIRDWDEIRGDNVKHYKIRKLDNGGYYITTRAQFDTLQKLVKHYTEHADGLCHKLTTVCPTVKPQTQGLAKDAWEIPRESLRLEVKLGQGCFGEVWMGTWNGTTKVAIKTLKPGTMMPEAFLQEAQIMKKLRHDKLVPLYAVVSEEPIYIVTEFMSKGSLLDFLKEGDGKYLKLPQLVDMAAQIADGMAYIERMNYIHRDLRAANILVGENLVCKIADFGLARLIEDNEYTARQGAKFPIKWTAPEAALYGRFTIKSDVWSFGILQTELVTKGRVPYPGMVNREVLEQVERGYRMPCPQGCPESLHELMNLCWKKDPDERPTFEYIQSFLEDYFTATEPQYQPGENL

[5] = target: Tyrosine-protein kinase SYK (Homo sapiens, UniProt P43405); assay: Inhibition of Syk protein tyrosine kinase
[6] = Binding affinity for recombinant Lck/Yes-related tyrosine kinase expressed in insect cells
[7] = Inhibition of Protein kinase A
[8] = target: Receptor tyrosine-protein kinase erbB-2 (Homo sapiens, UniProt P04626); assay: Inhibition of HER2 kinase
Sequence of Receptor tyrosine-protein kinase erbB-2 (P04626 whole entry): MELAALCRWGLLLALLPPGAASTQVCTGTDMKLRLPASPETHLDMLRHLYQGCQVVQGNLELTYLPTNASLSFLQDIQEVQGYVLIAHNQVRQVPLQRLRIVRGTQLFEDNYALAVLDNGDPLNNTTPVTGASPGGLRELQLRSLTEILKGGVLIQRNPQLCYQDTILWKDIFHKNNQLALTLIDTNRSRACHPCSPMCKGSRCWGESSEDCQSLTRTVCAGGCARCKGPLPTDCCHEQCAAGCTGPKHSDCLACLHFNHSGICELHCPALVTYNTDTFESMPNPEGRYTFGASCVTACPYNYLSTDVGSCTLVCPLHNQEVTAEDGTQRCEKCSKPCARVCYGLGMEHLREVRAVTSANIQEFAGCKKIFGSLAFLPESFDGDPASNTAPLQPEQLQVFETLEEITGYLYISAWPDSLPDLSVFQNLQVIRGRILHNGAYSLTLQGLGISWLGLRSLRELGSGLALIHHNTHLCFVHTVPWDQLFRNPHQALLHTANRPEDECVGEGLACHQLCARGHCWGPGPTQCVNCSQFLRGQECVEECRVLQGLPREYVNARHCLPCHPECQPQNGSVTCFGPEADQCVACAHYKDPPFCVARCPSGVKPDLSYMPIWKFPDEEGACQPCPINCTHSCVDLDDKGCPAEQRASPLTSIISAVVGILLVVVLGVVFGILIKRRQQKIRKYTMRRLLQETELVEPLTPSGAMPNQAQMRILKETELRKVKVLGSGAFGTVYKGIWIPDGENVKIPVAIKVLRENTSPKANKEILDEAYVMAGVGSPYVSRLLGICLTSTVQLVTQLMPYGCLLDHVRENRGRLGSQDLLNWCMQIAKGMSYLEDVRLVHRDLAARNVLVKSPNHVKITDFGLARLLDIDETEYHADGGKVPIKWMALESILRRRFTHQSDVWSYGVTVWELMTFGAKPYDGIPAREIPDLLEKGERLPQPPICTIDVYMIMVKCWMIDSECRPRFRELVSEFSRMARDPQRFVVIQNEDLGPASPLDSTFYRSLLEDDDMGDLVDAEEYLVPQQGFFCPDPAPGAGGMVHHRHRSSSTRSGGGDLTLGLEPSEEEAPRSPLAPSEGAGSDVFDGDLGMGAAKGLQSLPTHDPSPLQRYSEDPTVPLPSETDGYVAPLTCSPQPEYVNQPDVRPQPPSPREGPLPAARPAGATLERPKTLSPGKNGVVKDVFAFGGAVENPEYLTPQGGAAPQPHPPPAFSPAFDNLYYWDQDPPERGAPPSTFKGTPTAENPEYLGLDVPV

[9] = Inhibition of Blk kinase
[10] = target: Tyrosine-protein kinase Lyn (Homo sapiens, UniProt P07948); assay: Inhibition of Lyn kinase
Sequence of Tyrosine-protein kinase Lyn (P07948 whole entry): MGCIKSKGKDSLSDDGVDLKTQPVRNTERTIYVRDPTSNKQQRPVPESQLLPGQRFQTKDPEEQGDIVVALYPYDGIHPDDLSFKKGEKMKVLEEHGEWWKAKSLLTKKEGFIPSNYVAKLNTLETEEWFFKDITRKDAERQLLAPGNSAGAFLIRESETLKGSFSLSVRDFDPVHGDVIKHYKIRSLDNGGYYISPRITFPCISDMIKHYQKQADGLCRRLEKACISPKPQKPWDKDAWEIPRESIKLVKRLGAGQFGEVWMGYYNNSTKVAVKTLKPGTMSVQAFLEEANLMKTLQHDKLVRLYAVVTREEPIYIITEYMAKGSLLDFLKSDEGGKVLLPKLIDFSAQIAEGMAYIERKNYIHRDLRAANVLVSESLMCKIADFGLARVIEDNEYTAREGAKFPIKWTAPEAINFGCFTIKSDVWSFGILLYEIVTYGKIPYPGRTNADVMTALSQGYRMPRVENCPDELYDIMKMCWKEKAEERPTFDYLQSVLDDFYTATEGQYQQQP

[11] = target: Tyrosine-protein kinase Fyn (Homo sapiens, UniProt P06241); assay: Inhibition of Fyn protein kinase
Sequence of Tyrosine-protein kinase Fyn (P06241 whole entry): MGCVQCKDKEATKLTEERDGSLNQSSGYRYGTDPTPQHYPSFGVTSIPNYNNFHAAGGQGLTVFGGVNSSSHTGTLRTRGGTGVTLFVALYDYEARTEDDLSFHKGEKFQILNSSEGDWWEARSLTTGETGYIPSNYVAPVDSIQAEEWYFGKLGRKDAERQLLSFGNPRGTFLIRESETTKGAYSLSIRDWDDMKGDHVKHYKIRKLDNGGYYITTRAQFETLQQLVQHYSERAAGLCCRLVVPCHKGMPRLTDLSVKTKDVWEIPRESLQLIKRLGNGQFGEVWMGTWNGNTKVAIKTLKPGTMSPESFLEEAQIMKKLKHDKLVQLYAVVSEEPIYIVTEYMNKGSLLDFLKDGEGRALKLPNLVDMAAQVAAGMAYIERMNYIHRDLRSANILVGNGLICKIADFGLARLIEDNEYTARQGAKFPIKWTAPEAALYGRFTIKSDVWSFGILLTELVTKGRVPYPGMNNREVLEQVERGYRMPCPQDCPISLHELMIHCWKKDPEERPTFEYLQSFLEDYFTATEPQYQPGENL

[12] = target: Tyrosine-protein kinase Fgr (Homo sapiens, UniProt P09769); assay: Inhibition of Fgr protein kinase
Sequence of Tyrosine-protein kinase Fgr (P09769 whole entry): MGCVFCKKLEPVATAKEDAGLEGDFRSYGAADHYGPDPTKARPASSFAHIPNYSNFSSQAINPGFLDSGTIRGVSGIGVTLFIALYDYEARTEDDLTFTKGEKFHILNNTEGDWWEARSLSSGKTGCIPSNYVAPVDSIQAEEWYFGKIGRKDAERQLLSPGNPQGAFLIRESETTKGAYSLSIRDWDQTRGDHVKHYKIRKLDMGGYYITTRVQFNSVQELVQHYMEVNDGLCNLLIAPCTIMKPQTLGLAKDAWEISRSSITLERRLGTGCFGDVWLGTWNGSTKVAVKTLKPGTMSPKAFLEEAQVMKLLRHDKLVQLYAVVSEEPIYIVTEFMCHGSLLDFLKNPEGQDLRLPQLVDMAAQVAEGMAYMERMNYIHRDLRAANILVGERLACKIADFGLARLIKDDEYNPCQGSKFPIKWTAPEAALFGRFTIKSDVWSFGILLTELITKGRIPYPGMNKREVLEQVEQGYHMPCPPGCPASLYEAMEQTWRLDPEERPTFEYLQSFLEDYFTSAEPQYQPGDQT

[13] = target: T2, Inhibitor of nuclear factor kappa-B kinase subunit beta (Homo sapiens, UniProt O14920); assay: Inhibition of I-kappa-B-kinase beta
T2 sequence (O14920 whole entry): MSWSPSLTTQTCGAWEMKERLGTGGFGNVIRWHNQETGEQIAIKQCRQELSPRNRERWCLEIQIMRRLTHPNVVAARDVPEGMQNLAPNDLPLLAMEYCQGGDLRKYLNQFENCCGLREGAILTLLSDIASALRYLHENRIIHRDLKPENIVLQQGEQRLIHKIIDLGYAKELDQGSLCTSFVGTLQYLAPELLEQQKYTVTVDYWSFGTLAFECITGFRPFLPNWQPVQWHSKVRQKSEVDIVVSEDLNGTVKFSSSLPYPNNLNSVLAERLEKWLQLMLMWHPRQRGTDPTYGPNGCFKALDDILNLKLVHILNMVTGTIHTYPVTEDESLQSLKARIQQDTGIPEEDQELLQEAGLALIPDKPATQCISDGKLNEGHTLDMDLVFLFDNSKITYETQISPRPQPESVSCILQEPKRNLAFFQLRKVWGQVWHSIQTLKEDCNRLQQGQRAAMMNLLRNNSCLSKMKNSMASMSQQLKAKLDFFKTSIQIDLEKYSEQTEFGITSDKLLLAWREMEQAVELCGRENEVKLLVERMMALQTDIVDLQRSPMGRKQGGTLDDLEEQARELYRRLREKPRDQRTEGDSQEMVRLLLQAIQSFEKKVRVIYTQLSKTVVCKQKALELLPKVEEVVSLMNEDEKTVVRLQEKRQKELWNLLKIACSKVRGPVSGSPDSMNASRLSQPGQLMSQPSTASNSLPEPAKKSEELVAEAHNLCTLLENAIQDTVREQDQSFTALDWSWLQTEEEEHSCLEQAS

[14] = Inhibition of p56 Lck tyrosine kinase; in short: as §1
[15] = target: Tyrosine-protein kinase HCK (Homo sapiens, UniProt P08631); assay: Inhibition of Hck kinase
Sequence of Tyrosine-protein kinase HCK (P08631 whole entry): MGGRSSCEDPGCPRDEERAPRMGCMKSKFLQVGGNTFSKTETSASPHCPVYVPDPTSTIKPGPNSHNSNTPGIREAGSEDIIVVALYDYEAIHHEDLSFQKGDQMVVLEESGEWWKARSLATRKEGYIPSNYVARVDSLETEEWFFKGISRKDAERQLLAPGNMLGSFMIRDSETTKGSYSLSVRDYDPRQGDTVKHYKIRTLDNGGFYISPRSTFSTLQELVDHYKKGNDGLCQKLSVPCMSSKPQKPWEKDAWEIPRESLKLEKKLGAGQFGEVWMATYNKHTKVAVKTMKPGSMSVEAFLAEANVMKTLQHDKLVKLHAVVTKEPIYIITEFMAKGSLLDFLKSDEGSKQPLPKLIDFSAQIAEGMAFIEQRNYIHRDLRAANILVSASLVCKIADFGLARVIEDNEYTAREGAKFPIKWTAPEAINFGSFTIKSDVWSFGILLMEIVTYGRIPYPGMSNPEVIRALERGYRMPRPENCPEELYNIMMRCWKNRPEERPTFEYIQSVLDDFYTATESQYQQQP

[16] = Inhibition of Platelet-derived growth factor receptor
Protein kinase C (PKC) = assay: Inhibition of PKC kinase; type: protein assay
[17] = target: T3, Tyrosine-protein kinase ZAP-70 (Homo sapiens, UniProt P43403); assay: Inhibition of Zeta-chain (TCR) associated protein kinase 70 kDa (ZAP-70)
T3 sequence (P43403 whole entry): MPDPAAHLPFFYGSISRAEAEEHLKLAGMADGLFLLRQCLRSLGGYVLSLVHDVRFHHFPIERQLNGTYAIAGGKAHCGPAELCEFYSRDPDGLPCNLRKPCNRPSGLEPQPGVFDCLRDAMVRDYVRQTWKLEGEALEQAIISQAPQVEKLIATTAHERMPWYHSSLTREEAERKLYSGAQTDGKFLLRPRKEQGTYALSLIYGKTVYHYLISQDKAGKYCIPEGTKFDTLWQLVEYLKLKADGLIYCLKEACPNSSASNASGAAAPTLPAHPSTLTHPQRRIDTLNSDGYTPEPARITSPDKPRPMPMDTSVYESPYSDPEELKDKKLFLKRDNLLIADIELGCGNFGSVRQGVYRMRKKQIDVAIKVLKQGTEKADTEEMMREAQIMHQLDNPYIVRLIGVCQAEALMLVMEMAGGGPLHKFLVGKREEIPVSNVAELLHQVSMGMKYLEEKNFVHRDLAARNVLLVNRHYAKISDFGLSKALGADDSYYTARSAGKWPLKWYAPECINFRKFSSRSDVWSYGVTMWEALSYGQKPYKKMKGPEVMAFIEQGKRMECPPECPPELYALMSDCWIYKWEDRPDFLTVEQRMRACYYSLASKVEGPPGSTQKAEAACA

[18] = Binding affinity for recombinant p56 Lck tyrosine kinase expressed in insect cells; in short: as §1

SMILES | IC50 ([1]; Homo sapiens) [nM] | IC50 [2] [nM] | further results
CCN(CC)c1ccc2nc(Nc3c(C)cccc3Cl)c3cncn3c2n1 | 2100 | 2 | –
Cc1cccc(Cl)c1Nc1nc2ccc(N3CCN[C@H](C)C3)nc2n2cncc12 | 240 | 2 | –
Cc1cccc(Cl)c1Nc1nc2ccc(N3CC[C@H](O)C3)nc2n2cncc12 | 340 | 4 | –
Cc1cccc(Cl)c1Nc1nc2ccncc2n2cncc12 | – | 1400 | –
Cc1cccc(Cl)c1Nc1nc2ccc(N3CCN(C)CC3)nc2n2cncc12 | 400 | 1 | –
Cc1cccc(Cl)c1Nc1nc2ccc(N(C)CCN(C)C)nc2n2cncc12 | – | 71 | –
Cc1cccc(Cl)c1Nc1nc2ccc(N3CCN[C@@H](C)C3)nc2n2cncc12 | – | – | IC50 [3]: > 10000 nM; IC50 (MAP kinase p38): 380 nM; IC50 [4]: 4.7 nM; IC50 [5]: > 10000 nM; Kd [6]: 0.17 nM; Ki [6]: 0.55 nM; IC50 [7]: > 10000 nM; IC50 [8]: > 1000 nM; IC50 [1]: 273 nM and > 100 nM; IC50 [9]: 27 nM; IC50 [10]: 0.5 nM; IC50 [11]: 5 nM; IC50 [12]: 2.8 nM; IC50 [13]: > 10000 nM; IC50 [14]: 4 nM; IC50 [15]: 23 nM; IC50 [16]: > 1000 nM; IC50 (Protein kinase C (PKC)): > 10000 nM; IC50 [17]: > 1000 nM
Cc1cccc(Cl)c1Nc1nc2cc(N(C)CCN3CCOCC3)ncc2n2cncc12 | – | 103 | –
Cc1cccc(Cl)c1Nc1nc2ccc(N3C[C@@H](C)N[C@@H](C)C3)nc2n2cncc12 | 400 | 2 | –
Cc1cccc(Cl)c1NC1=NC2N=CN(C)C2n2c1cnc2C (stereo unspecified) | – | > 780 | –
Brc1ccccc1Nc1nc2ccccc2n2cncc12 | 17000 | – | –
Cc1cccc(Cl)c1Nc1nc2ccc(N(C)C)nc2n2cncc12 | 1200 | 1 | Log IC50 [18]: 3 µM
Cc1cccc(Cl)c1Nc1nc2ccc(N(CCO)CCO)nc2n2cncc12 | 620 | 4 | –
Cc1cccc(Cl)c1Nc1nc2ccc(N3CCCNCC3)nc2n2cncc12 | 540 | 6 | –
COc1ncc2c(n1)nc(Nc1c(C)cccc1Cl)c1cncn12 | – | > 780 | –
Cc1cccc(Cl)c1Nc1nc2ccc(N3CCN(CCO)CC3)nc2n2cncc12 | 240 | 9 | –
COc1ccc2nc(Nc3c(C)cccc3Cl)c3cncn3c2n1 | 1800 | 19 | –
Cc1cccc(Cl)c1Nc1nc2ccc(N3CC[C@H](N)C3)nc2n2cncc12 | 370 | 6 | –
Cc1cccc(Cl)c1Nc1nc2ncccc2n2cncc12 | – | 90 | –
Cc1cccc(Cl)c1Nc1nc2cccnc2n2cncc12 | – | 30 | –
COc1cc2c(cc1NCCN(C)C)nc(Nc1c(C)cccc1Cl)c1cncn12 | 194 | – | –
Cc1cccc(Cl)c1Nc1nc2ccc(-n3ccnc3)nc2n2cncc12 | 470 | 5 | –
Cc1cccc(Cl)c1Nc1nc2cnccc2n2cncc12 | – | 77 | –

SMILES | IC50 ([1]; Homo sapiens) [nM] | IC50 [2] [nM] | further results
Cc1cccc(Cl)c1Nc1nc2ccc(N3CCN[C@H](CO)C3)nc2n2cncc12 | 180 | 3 | –
Cc1cccc(Cl)c1Nc1nc2ccc(Cl)nc2n2cncc12 | – | 25 | –
Cc1cccc(Cl)c1Nc1nc2ccc(N(C)C[C@H](O)CO)nc2n2cncc12 | 630 | 13 | –
Cc1cccc(Cl)c1Nc1nc2cnc(N3C[C@@H](C)N[C@@H](C)C3)cc2n2cncc12 | – | 29 | –
Cc1cccc(Cl)c1Nc1nc2ccc(N(C)C[C@@H](O)CO)nc2n2cncc12 | 300 | 7 | –
Cc1cccc(C)c1Nc1nc2ncccc2n2cncc12 | – | 150 | –
COc1ccc2c(c1)nc(Nc1c(C)cccc1Cl)c1cncn12 | 2600 | – | –
Cc1cccc(Cl)c1Nc1nc2ccc(N3CCN(CCN(C)C)CC3)nc2n2cncc12 | 250 | 2 | –
Cc1cccc(Cl)c1Nc1nc2ccc(N3C[C@@H](O)[C@H](O)C3)nc2n2cncc12 | 440 | 5 | –
CC1=NN(C)C2C1N=C(Nc1c(C)cccc1Cl)c1cnc(C)n12 (stereo unspecified) | – | > 780 | –
Cc1cccc(Cl)c1Nc1nc2ccc(N3CC[C@@H](N)C3)nc2n2cncc12 | 310 | 7 | –
COc1cc2nc(Nc3c(C)cccc3Cl)c3cncn3c2cc1OC | 670 | – | –
Cc1cccc(Cl)c1Nc1nc2ccc(N3CCN[C@@H](CO)C3)nc2n2cncc12 | 270 | 5 | –
Cc1cccc(Cl)c1Nc1nc2ccc(NCCO)nc2n2cncc12 | 490 | 3 | –
Cc1cccc(Cl)c1Nc1nc2ccc(N3CCOCC3)nc2n2cncc12 | 1900 | 1 | –
Cc1cccc(Cl)c1Nc1nc2cc(N3CCNCC3)ncc2n2cncc12 | – | 163 | –
Cc1cccc(Cl)c1Nc1nc2ccc(N3CCCCC3)nc2n2cncc12 | – | 7 | –
Cc1cccc(Cl)c1Nc1nc2ccc(N(C)CCO)nc2n2cncc12 | 620 | 3 | –
Cc1cccc(Cl)c1Nc1nc2ccc(N3CC[C@@H](O)C3)nc2n2cncc12 | 730 | 8 | –
Cc1cccc(Cl)c1Nc1nc2ccc(N3C[C@H](O)[C@@H](O)C3)nc2n2cncc12 | > 2000 | 13 | –
Cc1cccc(Cl)c1Nc1nc2ccccc2n2cncc12 | 5000 | 9 | –
Cc1cccc(Cl)c1Nc1nc2cc(N(C)CCN(C)C)ncc2n2cncc12 | – | 240 | –
Cc1cccc(C)c1Nc1nc2ccc(N3CCNCC3)nc2n2cncc12 | 230 | 1 | –
